From ChEMBL document CHEMBL2146441, “2,6-Disubstituted imidazo[2,1-b][1,3,4]thiadiazoles: search for anticancer agents” (2012)

How the values were obtained:
Assay type in all cases: functional
OVCAR-3 [1] = test: Growth inhibition of human OVCAR3 cells after 48 hrs by SRB assay; conditions: OVCAR-3, 48 h
In short: (§1)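 Adherent NCI-60 lines grown in RPMI 1640 with 5% FBS, seeded at 5000–40,000 cells/well, and preincubated 24 h at 37 °C, 5% CO2. Compound, stocked in DMSO, given either once at 10^-5 M or at five 10-fold dilutions for 48 h. Cells fixed with cold TCA (final 10%), stained with 0.4% SRB, and read at 515 nm. GI50 taken as 50% reduction in net protein increase versus time-zero and control plates.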

OVCAR-3 [2] = test: Cytotoxicity against human OVCAR3 cells assessed as cell growth at 10^-7 M after 48 hrs by SRB assay; conditions: OVCAR-3, 48 h, read-out: Activity
SN12C = test: Cytotoxicity against human SN12C cells assessed as cell growth at 10^-5 M after 48 hrs by SRB assay; conditions: read-out: Activity
Malme-3M = test: Growth inhibition of human MALME-3M cells after 48 hrs by SRB assay; conditions: for CC50: read-out: LC50 (the source's name); in short: as §1
EKVX = test: Growth inhibition of human EKVX cells after 48 hrs by SRB assay; in short: as §1
OVCAR-5 = test: Cytotoxicity against human OVCAR5 cells assessed as cell growth at 10^-6 M after 48 hrs by SRB assay; conditions: OVCAR-5, 48 h, read-out: Activity
COLO = test: Cytotoxicity against human COLO […] cells assessed as cell growth at 10^-6 M after 48 hrs by SRB assay; conditions: read-out: Activity
In short: (§2)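 NCI-60 screen: lines kept in RPMI 1640 with 5% FBS, seeded at 5000–40,000 cells/well by doubling time, preincubated 24 h at 37 °C in 5% CO2. Time-zero plates TCA-fixed at drug addition. DMSO stocks diluted in medium, 48 h exposure. Fixation in cold TCA (final 10% adherent, 16% suspension), 0.4% SRB stain, solubilised in 10 mM Tris base, A515. Percent growth computed against control and time-zero.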

DU-145 = test: Cytotoxicity against human DU145 cells assessed as cell growth at 10^-5 M after 48 hrs by SRB assay; conditions: DU-145, 48 h, read-out: Activity; in short: as §2
SNB-19 = test: Cytotoxicity against human SNB19 cells assessed as cell growth at 10^-5 M after 48 hrs by SRB assay; conditions: SNB-19, 48 h, read-out: Activity
ACHN [3] = test: Cytotoxicity against human ACHN cells assessed as cell growth at 10^-5 M after 48 hrs by SRB assay; conditions: read-out: Activity; in short: as §2
CCRF-CEM = test: Growth inhibition of human CCRF-CEM cells after 48 hrs by SRB assay; conditions: for CC50: read-out: LC50 (the source's name)
In short: (§3)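 Same 48 h NCI-60 five-dose SRB protocol. Adherent lines were fixed with cold TCA at 10% final; suspension lines such as CCRF-CEM were fixed with 16% final TCA. Stain was 0.4% SRB in 1% acetic acid for 10 min, solubilized in 10 mM Tris base and read at 515 nm. GI50 came from log concentration–growth curves, solving [(Ti−Tz)/(C−Tz)]×100 = 50.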

SK-MEL-28 = test: Cytotoxicity against human SK-MEL-28 cells assessed as cell growth at 10^-5 M after 48 hrs by SRB assay; conditions: SK-MEL-28, 48 h, read-out: Activity
KM12 = test: Cytotoxicity against human KM12 cells assessed as cell growth at 10^-6 M after 48 hrs by SRB assay; conditions: KM12, 48 h, read-out: Activity
LOX IMVI = test: Cytotoxicity against human LOXIMVI cells assessed as cell growth at 10^-8 M after 48 hrs by SRB assay; conditions: read-out: Activity
MDA-MB-468 = test: Cytotoxicity against human MDA-MB-468 cells assessed as cell growth at 10^-8 M after 48 hrs by SRB assay; conditions: MDA-MB-468, 48 h, read-out: Activity
OVCAR-3 [4] = test: Cytotoxicity against human OVCAR3 cells assessed as cell growth at 10^-8 M after 48 hrs by SRB assay; conditions: OVCAR-3, 48 h, read-out: Activity
ACHN [5] = test: Cytotoxicity against human ACHN cells assessed as cell growth at 10^-6 M after 48 hrs by SRB assay; conditions: read-out: Activity; in short: as §2
ACHN [6] = test: Growth inhibition of human ACHN cells after 48 hrs by SRB assay; conditions: for CC50: read-out: LC50 (the source's name); in short: as §3
OVCAR-4 = test: Growth inhibition of human OVCAR4 cells after 48 hrs by SRB assay; conditions: OVCAR-4, 48 h; in short: as §1
MDA-MB-435 = test: Cytotoxicity against human MDA-MB-435 cells assessed as cell growth at 10^-7 M after 48 hrs by SRB assay; conditions: MDA-MB-435, 48 h, read-out: Activity
HL-60 = test: Cytotoxicity against human HL60 cells assessed as cell growth at 10^-8 M after 48 hrs by SRB assay; conditions: HL-60, 48 h, read-out: Activity
In short: (§4)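 NCI-60 five-dose screen. Cells were grown in RPMI 1640 with 5% FBS and seeded at 5000–40,000 cells/well according to doubling time. They were pre-incubated 24 h at 37 °C in 5% CO₂, and time-zero (Tz) plates were TCA-fixed at drug addition. Five 10-fold dilutions of DMSO stock were applied for 48 h. Read-out was SRB staining, 515 nm absorbance, with percent growth calculated versus Tz and untreated control.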

SF-268 = test: Cytotoxicity against human SF268 cells assessed as cell growth at 10^-4 M after 48 hrs by SRB assay; conditions: SF-268, 48 h, read-out: Activity
SR = test: Cytotoxicity against human SR cells assessed as cell growth at 10^-8 M after 48 hrs by SRB assay; conditions: read-out: Activity
CAKI-1 = test: Growth inhibition of human Caki1 cells after 48 hrs by SRB assay; conditions: CAKI-1, 48 h; in short: as §3
SK-OV-3 = test: Cytotoxicity against human SKOV3 cells assessed as cell growth at 10^-4 M after 48 hrs by SRB assay; conditions: SK-OV-3, 48 h, read-out: Activity
BT-549 = test: Growth inhibition of human BT549 cells after 48 hrs by SRB assay; conditions: BT-549, 48 h; for CC50: read-out: LC50 (the source's name); in short: as §3
NCI-H322M = test: Cytotoxicity against human NCI-H322M cells assessed as cell growth at 10^-6 M after 48 hrs by SRB assay; conditions: read-out: Activity
HOP-92 = test: Cytotoxicity against human HOP92 cells assessed as cell growth at 10^-8 M after 48 hrs by SRB assay; conditions: HOP-92, 48 h, read-out: Activity; in short: as §4
786-0 = test: Cytotoxicity against human 786-0 cells assessed as cell growth at 10^-5 M after 48 hrs by SRB assay; conditions: 786-0, 48 h, read-out: Activity; in short: as §2

For `COc1ccc(-c2nn3cc(-c4ccc(O)cc4O)nc3s2)cc1`, the GI50 (OVCAR-3 [1]) was 2.54 µM, the LC50 (concentration causing 50% net cell kill) (OVCAR-3 [1]) was > 100 µM and the TGI (OVCAR-3 [1]) was 8.48 µM. It also gave a growth at 0.1 µM (OVCAR-3 [2]) of 98%, a growth at 10 µM (SN12C) of 7% and a GI50 (Malme-3M) of 1.32 µM. For the same compound, the TGI (Malme-3M) was 4.7 µM, the CC50 (Malme-3M) was > 100 µM and the GI50 (EKVX) was 1.95 µM. For the same compound, the LC50 (concentration killing 50% of cells) (EKVX) was > 100 µM, the TGI (EKVX) was 41.2 µM and the growth at 1 µM (OVCAR-5) was 84%. It also gave a growth at 1 µM (COLO) of 100%, a growth at 10 µM (DU-145) of 27% and a growth at 10 µM (SNB-19) of 22%. The growth at 10 µM (ACHN [3]) was 9%, the GI50 (CCRF-CEM) was 5.08 µM and the TGI (CCRF-CEM) was > 100 µM. The CC50 (CCRF-CEM) was > 100 µM, the growth at 10 µM (SK-MEL-28) was 3% and the growth at 1 µM (KM12) was 86%. For the same compound, the growth at 0.01 µM (LOX IMVI) was 101%, the growth at 0.01 µM (MDA-MB-468) was 96% and the growth at 0.01 µM (OVCAR-3 [4]) was 102%. For the same compound, the growth at 1 µM (ACHN [5]) was 100%, the GI50 (ACHN [6]) was 3.52 µM and the TGI (ACHN [6]) was > 100 µM. The CC50 (ACHN [6]) was > 100 µM, the GI50 (OVCAR-4) was 1.38 µM and the TGI (OVCAR-4) was 3.39 µM. The growth at 0.1 µM (MDA-MB-435) was 91%, the growth at 0.01 µM (HL-60) was 96% and the growth at 100 µM (SF-268) was -8%. For the same compound, the growth at 0.01 µM (SR) was 89%, the GI50 (CAKI-1) was 2.07 µM and the LC50 (50% lethal concentration) (CAKI-1) was > 100 µM. It also gave a TGI (CAKI-1) of 28.9 µM, a growth at 100 µM (SK-OV-3) of -50% and a GI50 (BT-549) of 2.36 µM. For the same compound, the TGI (BT-549) was 28.1 µM, the CC50 (BT-549) was > 100 µM and the growth at 1 µM (NCI-H322M) was 77%. It also gave a growth at 0.01 µM (HOP-92) of 73% and a growth at 10 µM (786-0) of -78%.

With `COc1ccc(-c2nn3cc(-c4cccc(N)c4)nc3s2)cc1` the GI50 (OVCAR-3 [1]) was 3.4 µM, the LC50 (concentration causing 50% net cell kill) (OVCAR-3 [1]) was 55.2 µM and the TGI (OVCAR-3 [1]) was 15.9 µM. It also gave a growth at 0.1 µM (OVCAR-3 [2]) of 98%, a growth at 10 µM (SN12C) of 36% and a GI50 (Malme-3M) of 1.74 µM. It also gave a TGI (Malme-3M) of 6.5 µM, a CC50 (Malme-3M) of 47.3 µM and a GI50 (EKVX) of 1.01 µM. The LC50 (concentration killing 50% of cells) (EKVX) was > 100 µM, the TGI (EKVX) was 12.8 µM and the growth at 1 µM (OVCAR-5) was 90%. For the same compound, the growth at 1 µM (COLO) was 94%, the growth at 10 µM (DU-145) was 41% and the growth at 10 µM (SNB-19) was 54%. For the same compound, the growth at 10 µM (ACHN [3]) was 27%, the GI50 (CCRF-CEM) was 1.77 µM and the TGI (CCRF-CEM) was > 100 µM. For the same compound, the CC50 (CCRF-CEM) was > 100 µM, the growth at 10 µM (SK-MEL-28) was 28% and the growth at 1 µM (KM12) was 84%. It also gave a growth at 0.01 µM (LOX IMVI) of 94%, a growth at 0.01 µM (MDA-MB-468) of 94% and a growth at 0.01 µM (OVCAR-3 [4]) of 102%. It also gave a growth at 1 µM (ACHN [5]) of 93%, a GI50 (ACHN [6]) of 4.5 µM and a TGI (ACHN [6]) of 21.8 µM. The CC50 (ACHN [6]) was 91.3 µM, the GI50 (OVCAR-4) was 1.54 µM and the TGI (OVCAR-4) was 15.1 µM. The CC50 (OVCAR-4; read-out: LC50 (the source's name)) was > 100 µM, the growth at 0.1 µM (MDA-MB-435) was 88% and the growth at 0.01 µM (HL-60) was 103%. It also gave a growth at 100 µM (SF-268) of -34%, a growth at 0.01 µM (SR) of 103% and a GI50 (CAKI-1) of 0.743 µM. For the same compound, the LC50 (50% lethal concentration) (CAKI-1) was > 100 µM, the TGI (CAKI-1) was 10.9 µM and the growth at 100 µM (SK-OV-3) was -68%. The GI50 (BT-549) was 3.88 µM, the TGI (BT-549) was 30.8 µM and the CC50 (BT-549) was > 100 µM. The growth at 1 µM (NCI-H322M) was 86%, the growth at 0.01 µM (HOP-92) was 71% and the growth at 10 µM (786-0) was 23%.
